ChEMBL document CHEMBL1142894, “Preparation of 5-aryl-3-alkylthio-l,2,4-triazoles and corresponding sulfones with antiinflammatory-analgesic activity” (Bioorg Med Chem, 2007)
Active and inactive are the calls of the source. The calls are words filed in the database; no cut-off is given here.

How the values were obtained:
Mus musculus [1] = experiment: Antiinflammatory activity against carrageenan-induced paw edema in Swiss albino mouse assessed as swelling thickness at 100 mg/kg, po after 90 mins; type: functional
How it was run: (§1)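 Oral dosing in 0.5% CMC; vehicle to controls. Then carrageenan (0.5 mg/25 ll, freshly suspended in 154 mM saline) injected into the right hind paw subplantar tissue; saline into the left paw. Right-left footpad thickness difference measured by dial gauge calliper every 90 min over 6 h. Inhibition % is relative to vehicle control. n = 6; mean ± SEM.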

Mus musculus [2] = experiment: Antiinflammatory activity against carrageenan-induced paw edema in Swiss albino mouse assessed as swelling thickness at 100 mg/kg, po after 180 mins; type: functional; how it was run: as §1
Mus musculus [3] = experiment: Antiinflammatory activity against carrageenan-induced paw edema in Swiss albino mouse assessed as swelling thickness at 100 mg/kg, po after 270 mins; type: functional; how it was run: as §1
Mus musculus [4] = experiment: Antiinflammatory activity against carrageenan-induced paw edema in Swiss albino mouse assessed as swelling thickness at 100 mg/kg, po after 360 mins; type: functional; how it was run: as §1
Mus musculus [5] = experiment: Inhibition of carrageenan-induced paw edema in Swiss albino mouse at 100 mg/kg, po after 90 mins relative to control; type: functional; conditions: 1.5 h; how it was run: as §1
Mus musculus [6] = experiment: Inhibition of carrageenan-induced paw edema in Swiss albino mouse at 100 mg/kg, po after 180 mins relative to control; type: functional; conditions: 3 h; how it was run: as §1
Mus musculus [7] = experiment: Inhibition of carrageenan-induced paw edema in Swiss albino mouse at 100 mg/kg, po after 270 mins relative to control; type: functional; conditions: 4.5 h; how it was run: as §1
Mus musculus [8] = experiment: Inhibition of carrageenan-induced paw edema in Swiss albino mouse at 100 mg/kg, po after 360 mins relative to control; type: functional; conditions: 6 h; how it was run: as §1
Mus musculus [9] = experiment: Analgesic activity against p-benzoquinone-induced abdominal constriction in Swiss albino mouse assessed as number of writhings at 25 mg/kg, po; type: functional, Abdomen
How it was run: (§2)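 Test samples given orally in 0.5% CMC; vehicle to controls. 60 min later, 2.5% (v/v) p-benzoquinone in distilled water, 0.1 ml/10 g, given i.p. Mice housed singly; writhes counted for 15 min starting 5 min after injection. Activity is % change from vehicle controls. n = 6; mean ± SEM.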

Mus musculus [10] = experiment: Analgesic activity against p-benzoquinone-induced abdominal constriction in Swiss albino mouse assessed as number of writhings at 50 mg/kg, po; type: functional, Abdomen; how it was run: as §2
Mus musculus [11] = experiment: Analgesic activity against p-benzoquinone-induced abdominal constriction in Swiss albino mouse assessed as number of writhings at 100 mg/kg, po; type: functional, Abdomen; how it was run: as §2
Mus musculus [12] = experiment: Analgesic activity against p-benzoquinone-induced abdominal constriction in Swiss albino mouse assessed as number of writhings at 200 mg/kg, po; type: functional, Abdomen; how it was run: as §2
Mus musculus [13] = experiment: Inhibition of p-benzoquinone-induced writhing in Swiss albino mouse at 25 mg/kg, po relative to control; type: functional
How it was run: (§3)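 Mice, n = 6 per group, dosed orally with a suspension in 0.5% sodium CMC. 60 min later, 0.1 ml/10 g of 2.5% […] p-benzoquinone in distilled water given ip. Abdominal writhes counted per animal for 15 min, starting 5 min after injection. Expressed as % change in mean writhing count versus vehicle controls.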

Mus musculus [14] = experiment: Inhibition of p-benzoquinone-induced writhing in Swiss albino mouse at 50 mg/kg, po relative to control; type: functional; how it was run: as §3
Mus musculus [15] = experiment: Inhibition of p-benzoquinone-induced writhing in Swiss albino mouse at 100 mg/kg, po relative to control; type: functional; how it was run: as §3
Mus musculus [16] = experiment: Inhibition of p-benzoquinone-induced writhing in Swiss albino mouse at 200 mg/kg, po relative to control; type: functional; how it was run: as §3
Mus musculus [17] = experiment: Gastric-ulcerogenic effect in Swiss albino mouse assessed as lesions at 25 mg/kg, po; type: functional, organism-based; parameters: dose 25 mg/kg
How it was run: (§4)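 Mice killed under deep ether anesthesia 3 h after the writhing test; the oral dose in 0.5% CMC was the one used in that test. Stomachs removed, opened along the great curvature and examined under a dissecting microscope for lesions or bleeding. Reported as ratio of ulceration; n = 6.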

Mus musculus [18] = experiment: Gastric-ulcerogenic effect in Swiss albino mouse assessed as lesions at 50 mg/kg, po; type: functional, organism-based; parameters: dose 50 mg/kg; how it was run: as §4
Mus musculus [19] = experiment: Gastric-ulcerogenic effect in Swiss albino mouse assessed as lesions at 100 mg/kg, po; type: functional, organism-based; parameters: dose 100 mg/kg; how it was run: as §4
Mus musculus [20] = experiment: Antiinflammatory activity against carrageenan-induced paw edema in Swiss albino mouse assessed as swelling thickness at 25 mg/kg, po after 90 mins; type: functional; how it was run: as §1
Mus musculus [21] = experiment: Antiinflammatory activity against carrageenan-induced paw edema in Swiss albino mouse assessed as swelling thickness at 25 mg/kg, po after 180 mins; type: functional; how it was run: as §1
Mus musculus [22] = experiment: Antiinflammatory activity against carrageenan-induced paw edema in Swiss albino mouse assessed as swelling thickness at 25 mg/kg, po after 270 mins; type: functional; how it was run: as §1
Mus musculus [23] = experiment: Antiinflammatory activity against carrageenan-induced paw edema in Swiss albino mouse assessed as swelling thickness at 25 mg/kg, po after 360 mins; type: functional; how it was run: as §1
Mus musculus [24] = experiment: Antiinflammatory activity against carrageenan-induced paw edema in Swiss albino mouse assessed as swelling thickness at 50 mg/kg, po after 180 mins; type: functional; how it was run: as §1
Mus musculus [25] = experiment: Antiinflammatory activity against carrageenan-induced paw edema in Swiss albino mouse assessed as swelling thickness at 50 mg/kg, po after 270 mins; type: functional; how it was run: as §1
Mus musculus [26] = experiment: Antiinflammatory activity against carrageenan-induced paw edema in Swiss albino mouse assessed as swelling thickness at 50 mg/kg, po after 360 mins; type: functional; how it was run: as §1
Mus musculus [27] = experiment: Antiinflammatory activity against carrageenan-induced paw edema in Swiss albino mouse assessed as swelling thickness at 200 mg/kg, po after 90 mins; type: functional; how it was run: as §1
Mus musculus [28] = experiment: Antiinflammatory activity against carrageenan-induced paw edema in Swiss albino mouse assessed as swelling thickness at 200 mg/kg, po after 180 mins; type: functional; how it was run: as §1
Mus musculus [29] = experiment: Antiinflammatory activity against carrageenan-induced paw edema in Swiss albino mouse assessed as swelling thickness at 200 mg/kg, po after 270 mins; type: functional; how it was run: as §1
Mus musculus [30] = experiment: Antiinflammatory activity against carrageenan-induced paw edema in Swiss albino mouse assessed as swelling thickness at 200 mg/kg, po after 360 mins; type: functional; how it was run: as §1
Mus musculus [31] = experiment: Inhibition of carrageenan-induced paw edema in Swiss albino mouse at 50 mg/kg, po after 90 mins relative to control; type: functional; conditions: 1.5 h
How it was run: (§5)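 Mice, n = 6 per group. Test agent given orally as a suspension in 0.5% sodium CMC in distilled water; controls received vehicle only. Afterwards, 0.5 mg/25 ll carrageenan in saline (154 mM NaCl) injected subplantar into the right hind paw, saline into the left. Right-minus-left footpad thickness measured by dial gauge caliper every 90 min for 6 h. Inhibition is relative to vehicle-control group means.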

Mus musculus [32] = experiment: Inhibition of carrageenan-induced paw edema in Swiss albino mouse at 50 mg/kg, po after 180 mins relative to control; type: functional; conditions: 3 h; how it was run: as §1
Mus musculus [33] = experiment: Inhibition of carrageenan-induced paw edema in Swiss albino mouse at 50 mg/kg, po after 270 mins relative to control; type: functional; conditions: 4.5 h; how it was run: as §5
Mus musculus [34] = experiment: Inhibition of carrageenan-induced paw edema in Swiss albino mouse at 50 mg/kg, po after 360 mins relative to control; type: functional; conditions: 6 h; how it was run: as §5
Mus musculus [35] = experiment: Acute toxicity in Swiss albino mouse assessed as lethal effect at 25 mg/kg/day, po after 72 hrs; type: organism-based; parameters: route oral; conditions: in vivo
How it was run: (§6)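 Oral single dose suspended in 0.5% carboxymethylcellulose, given after a 24 h fast; food and water returned 1 h after dosing. Vehicle-only controls. Mice observed at 1 h, then once daily for 72 h, for toxic signs and mortality.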

Mus musculus [36] = experiment: Acute toxicity in Swiss albino mouse assessed as lethal effect at 50 mg/kg/day, po after 72 hrs; type: organism-based; parameters: route oral; conditions: in vivo; how it was run: as §6
Mus musculus [37] = experiment: Acute toxicity in Swiss albino mouse assessed as lethal effect at 100 mg/kg/day, po after 72 hrs; type: organism-based; parameters: route oral; conditions: in vivo; how it was run: as §6
Mus musculus [38] = experiment: Acute toxicity in Swiss albino mouse assessed as lethal effect at 200 mg/kg/day, po after 72 hrs; type: organism-based; parameters: route oral; conditions: in vivo; how it was run: as §6
Mus musculus [39] = experiment: Antiinflammatory activity against carrageenan-induced paw edema in Swiss albino mouse assessed as swelling thickness at 50 mg/kg, po after 90 mins; type: functional; how it was run: as §1

CCS(=O)(=O)c1nc(-c2ccc(Br)cc2)n[nH]1
Activity (Mus musculus [1]): 32.1 10^-2mm | Activity (Mus musculus [2]): 38.3 10^-2mm | Activity (Mus musculus [3]): 45.7 10^-2mm | Activity (Mus musculus [4]): 49.9 10^-2mm | inhibition in vivo at 100 mg/kg (Mus musculus [5]): 28.3% | inhibition in vivo at 100 mg/kg (Mus musculus [6]): 25.6% | inhibition in vivo at 100 mg/kg (Mus musculus [7]): 22.3% | inhibition in vivo at 100 mg/kg (Mus musculus [8]): 27.5% | Activity (Mus musculus [9]): 40.9 | Activity (Mus musculus [10]): 35.9 | Activity (Mus musculus [11]): 35.2 | Activity (Mus musculus [12]): 50.6 | inhibition in vivo at 25 mg/kg (Mus musculus [13]): 20.4% | inhibition in vivo at 50 mg/kg (Mus musculus [14]): 30.2% | inhibition in vivo at 100 mg/kg (Mus musculus [15]): 25.6% | inhibition in vivo at 200 mg/kg (Mus musculus [16]): 1.6% | Activity (Mus musculus [17]): Active | Activity (Mus musculus [18]): Active | Activity (Mus musculus [19]): Active | Activity (Mus musculus [20]): 54.6 10^-2mm | Activity (Mus musculus [21]): 62.8 10^-2mm | Activity (Mus musculus [22]): 67.8 10^-2mm | Activity (Mus musculus [23]): 75.1 10^-2mm | Activity (Mus musculus [24]): 43.5 10^-2mm | Activity (Mus musculus [25]): 49.1 10^-2mm | Activity (Mus musculus [26]): 50.4 10^-2mm | Activity (Mus musculus [27]): 57.4 10^-2mm | Activity (Mus musculus [28]): 61.5 10^-2mm | Activity (Mus musculus [29]): 68.5 10^-2mm | Activity (Mus musculus [30]): 76.2 10^-2mm | inhibition in vivo at 50 mg/kg (Mus musculus [31]): 35.2% | inhibition in vivo at 50 mg/kg (Mus musculus [32]): 26.8% | inhibition in vivo at 50 mg/kg (Mus musculus [33]): 24.2% | inhibition in vivo at 50 mg/kg (Mus musculus [34]): 30% | Activity (Mus musculus [35]): Non-toxic | Activity (Mus musculus [36]): Non-toxic | Activity (Mus musculus [37]): Non-toxic | Activity (Mus musculus [38]): Non-toxic | Activity (Mus musculus [39]): 40.4 10^-2mm
